PG9 Ab binder = small molecules binding HIV-1 gp120 antibody PG9. TR-FRET gp120-PG9 antibody binding. inhibition, % at 6.7 µM. 0.43% of 360,000 active; in the data active = inhibition above about 8.5%
Neddyl block = blocks human cullin neddylation | P61081+Q13564 | TR-FRET cullin neddylation, biochemical | calls only at 25 µM | 0.58% of 360,000 active | AID 651699; in the data active = inhibition above about 36%
Target sequence (P61081 whole entry, looked up): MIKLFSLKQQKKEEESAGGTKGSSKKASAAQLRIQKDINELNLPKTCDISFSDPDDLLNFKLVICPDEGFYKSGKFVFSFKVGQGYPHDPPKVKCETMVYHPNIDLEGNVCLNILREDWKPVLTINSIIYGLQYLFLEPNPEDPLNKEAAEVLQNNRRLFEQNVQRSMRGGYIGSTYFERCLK
Target sequence (Q13564 whole entry, looked up): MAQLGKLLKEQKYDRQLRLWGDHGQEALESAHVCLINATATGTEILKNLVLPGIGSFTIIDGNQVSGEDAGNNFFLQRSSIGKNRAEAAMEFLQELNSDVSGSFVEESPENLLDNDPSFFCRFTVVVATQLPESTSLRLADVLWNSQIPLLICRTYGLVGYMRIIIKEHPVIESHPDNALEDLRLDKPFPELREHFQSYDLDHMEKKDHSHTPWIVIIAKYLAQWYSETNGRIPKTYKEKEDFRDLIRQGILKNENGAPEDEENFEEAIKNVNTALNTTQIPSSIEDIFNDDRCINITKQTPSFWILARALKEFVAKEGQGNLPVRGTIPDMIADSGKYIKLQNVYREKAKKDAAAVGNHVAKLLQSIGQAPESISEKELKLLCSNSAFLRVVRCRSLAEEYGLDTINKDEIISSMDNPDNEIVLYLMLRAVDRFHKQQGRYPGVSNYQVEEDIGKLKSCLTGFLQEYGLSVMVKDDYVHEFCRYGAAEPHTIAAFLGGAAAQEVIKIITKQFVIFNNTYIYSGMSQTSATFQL
NR1D1 modulator = modulators of human Rev-erb alpha DNA binding | P20393 | Rev-erbα–FITC-DNA binding, fluorescence polarization, 90 min | activity, % at 10 µM | 0.79% of 370,000 active;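 active = activity above about 14%, limit read from the data; passing the limit was not always enough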;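 also: 0% = DMSO wells with 35 nM protein and 100% = DMSO wells with 750 nM protein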
NR2E3 ag-1 = activates human NR2E3 receptor; inhibition of corepressor binding, % at 3.98 µM; Q9Y5X4; 0.35% of 360,000 active; CHO-S Gal4-NCOR/VP16-NR2E3 two-hybrid, luciferase; AID 602229;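 active = inhibition above the mean of all tested compounds plus 3 SD, cut at about 70% in these data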;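 also: 0% = DMSO with NR2E3 transfected cells and 100% = cells lacking NR2E3 construct; higher means lower luciferase signal from less NR2E3 corepressor binding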
NR2E3 ag-2 = NR2E3 (human) agonism. Q9Y5X4. GST-NR2E3/biotin-RetCOR TR-FRET, 1536-well. inhibition of corepressor binding, % at 4.78 µM. 0.12% of 320,000 active. AID 2300;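 active = percent inhibition above the cutoff of mean plus 3 SD of all tested compounds, set per screening campaign, cut at about 20% in these data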;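 also: 0% = DMSO wells and 100% = biotin wells as full block of FRET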
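Material – GST-tagged NR2E3 plus biotinylated RetCOR corepressor · Quantity – NR2E3 fusion 1.35 nM · Times – 5 h incubation at 4 °C · Medium – pH 7.5 Tris-based buffer · Technique – TR-FRET, Eu(K)-anti-GST donor, streptavidin-D2 acceptor, ex 340, em 617/671 nm · Benchmarks – high control biotin, low control 0.6% DMSO · Format – 1536-well plates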
NR1D1 mod conf = Rev-erb alpha (human) modulation, hit confirmation; Rev-erb alpha FITC-DNA binding, fluorescence polarization, 90 min; activation, % at 25 µM; shares compounds with NR1D1 modulator; 61% of 3,000 active;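 active = activation at or above a set limit, or at least 3 SD above the negative control mean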;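 also: 0% = 35 nM protein with DMSO and 100% = 750 nM protein high control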
RORg DNA counter = counter-screen for Rev-erb alpha modulators: RORgamma DNA binding. shares compounds with NR1D1 modulator. purified RORgamma protein-FITC-DNA binding, fluorescence polarization. IC50, µM. 8% of 910 active. AID 1259320;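 active = Compounds whose fitted half-maximal concentration for disrupting protein-DNA binding is below 10 micromolar; the record names Rev-erb in its text, so the target is in doubt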
* marks the source's active call; other numbers are inactive results; i = inactive; · = no result given; ! = not confirmed by another sample. The list is not random: actives were taken first. Their share in the collection is about 2%.

SMILES	PG9 Ab binder	Neddyl block	NR1D1 modulator	NR2E3 ag-1	NR2E3 ag-2	NR1D1 mod conf	others
Cn1cc(C(=O)NC2CCCCCC2)c(=O)c2cc(S(=O)(=O)N3CCCC3)ccc21	2.7	i	32.1*	-10.1	1.6	17.8*
CCCOc1cccc(C2C(C(=O)c3ccco3)=C(O)C(=O)N2CCN(CC)CC)c1 (stereo not given)	-1.2	i	0.3	-4.1	3.6	·
CN1/C(=C\C=C2/SC(=S)NC2=O)C(C)(C)c2ccccc21	-5.6	i	37.4*	2.3	0.9	18.9*
Cc1cc2nc(-c3cccc(Br)c3)c(Cc3cccc(Cl)c3)n2c(C)c1Br	0.6	i	-9.7	-0.9	·	·
CCOC(=O)c1cn(Cc2ccccc2)nc1-c1ccccc1	0.9	i	-0.3	-7.5	5.3	·
O=C1N[C@@H](Cc2ccccc2)COC(=O)[C@H](Cc2ccc(F)cc2)C/C=C\C[C@H]1CC(=O)N(CCO)Cc1ccccc1	0.7	i	-4.1	-23.4	·	·
CC1(Cc2ccccc2C#N)C(=O)Nc2ccc(-c3ccccc3)cc21 (stereo not given)	-1.1	i	35.6*	-12.4	·	51.0*	RORg DNA counter=>40
CCOC(=O)c1sc2nc(C)nc(NC3CCC(O)CC3)c2c1C (stereo not given)	-2.0	i	24.2*	-10.2	-1.4	3.2
CCOC(=O)c1cnc2cc(C)nn2c1C	0.1	i	-4.1	-29.8	-2.2	·
O=C(CSc1nc(C2CCCCC2)nc2ccccc12)NCc1ccc2c(c1)OCO2	0.2	i	19.6*	-5.8	4.9	15.9
CCOCC(=O)Nc1c(C(=O)Nc2ccccc2OC)oc2ccccc12	0.8	i	46.9*	4.0	-1.6	38.5*
COC(=O)[C@]12CCCCC=C1N(Cc1cccc3ccccc13)C(=O)[C@H](CC(=O)NCc1cccs1)C2	0.4	i	16.1*	-19.1	·	2.6
CC(=O)c1sc(NC(=O)COc2ccc(Cl)cc2C)nc1C	2.9	i	84.1*	-8.4	1.9	25.3*
Cn1c(=O)c2c(nc(NCc3ccco3)n2C)n(C)c1=O	-0.4	i	-0.9	10.0	0.6	·
C=CC[n+]1c(-c2ccc(Cl)cc2Cl)csc1Nc1c(C)n(C)n(-c2ccccc2)c1=O	-3.7	i	-0.2	43.2	-0.5	·
CC(C)c1nc2sc3c(NCc4ccccc4)ncnc3c2c2c1COC(C)(C)C2	-0.5	i	23.8*	19.5	-0.7	9.6
O=C(Nc1nnc(-c2ccc(F)cc2)s1)C1CCN(S(=O)(=O)c2ccc(Cl)cc2)CC1	-1.4	i	121.1*	-5.9	2.3	14.1
COc1ccc2c(=O)c3c(=O)n(CCc4ccccc4)c(C(C)C)nc3oc2c1	-1.1	i	24.6*	1.1	-3.0	0.6
C[C@@H]1CCN(C2CC2)S(=O)(=O)c2ccc(N3CC[C@@H](N(C)C)C3)cc2O1	·	·	-6.3	·	·	·
O=C(Nc1ccc2nn(-c3ccccc3)nc2c1)c1ccc(Br)o1	-11.1	i	36.6*	-38.4	-10.8	26.0*
O=C(CSc1nc2ccccc2c(=O)n1-c1ccc(F)cc1)Nc1cc(S(=O)(=O)N2CCOCC2)ccc1Cl	-1.2	i	65.2*	-11.3	-1.0	33.5*	RORg DNA counter=>40
N#Cc1ccc(-c2nc3ccc(Cl)cn3c2Cc2ccccc2)cc1	-0.3	i	6.7	-31.3	·	·
COc1cccc(-c2noc(-c3ccc4c(c3)OCO4)n2)c1	-0.5	i	-0.4	-158.8	-1.1	·
CC1(Cc2ccccc2C#N)C(=O)Nc2ccc(OC(F)(F)F)cc21 (stereo not given)	-1.1	i	28.2*	-20.9	·	25.9*
Cc1cc2cc3c(cc2nc1SCc1ccccn1)OCCO3	-2.9	i	44.0*	-27.9	-3.0	17.2*
SMILES	PG9 Ab binder	Neddyl block	NR1D1 modulator	NR2E3 ag-1	NR2E3 ag-2	NR1D1 mod conf	others
COc1ccc(-c2ccc3c(c2)c(Sc2ccccc2)c(-c2ccccc2)n3C)cn1	5.6	i	-1.1	-9.1	·	·
O=C(c1cccc(C(F)(F)F)c1)N1CC[C@H]2[C@H](CCCN2Cc2ccc(F)cc2)C1	·	·	-2.4	·	·	·
COc1cccc(OC)c1-c1nn2c(-c3cc(-c4ccccc4)n[nH]3)nnc2s1	-16.6	i	65.4*	-3.4	-14.1	83.1*	RORg DNA counter=>40
COc1cc(/C=C2\SC(=O)N(CCNC(=O)c3sc4cc(F)ccc4c3Cl)C2=O)cc(OC)c1OC	0.8	i	72.1*	-24.7	1.6	32.2*	RORg DNA counter=i
CC(C)(C)c1ccc(C(=O)OCC(=O)N2CCC(c3ccccc3)=N2)cc1	-1.5	i	14.3*	-16.1	0.2	-1.0
COc1ccc2c(c1)N=C(c1[nH]c3ccccc3c1CCN1C(=O)c3ccccc3C1=O)[C@]2(O)CCN1C(=O)c2ccccc2C1=O	·	·	2.9	·	·	·
C=C(C)/C=C1/CN(Cc2ccc3c(c2)OCO3)C(=N)N1C(=O)OCc1ccccc1	·	·	2.4	·	·	·
Cc1ccc(S(=O)(=O)N2CCN(C(=O)CNC(=O)c3sc4ccccc4c3Cl)CC2)cc1	-0.3	i	22.6*	-2.8	2.4	5.1
CCOC(=O)c1cc(-c2ccccc2)sc1NC(=O)CN1C(=O)NC(CC)(c2ccc(F)cc2)C1=O (stereo not given)	-0.7	i	6.7	-12.9	1.7	·
O=C(N[C@H](Cc1ccccc1)C(=O)N1CCN(c2ccc(Cl)cn2)CC1)[C@H]1O[C@@H](n2ccc(=O)[nH]c2=O)[C@H](O)[C@@H]1O	-0.5	·	-1.5	·	·	·
O=C(CSc1nc(-c2ccco2)cc(C(F)(F)F)n1)NC1CCCCCCC1	0.5	i	25.1*	8.1	-6.4	14.5
COC(=O)Cn1c(C)c(/C=C/c2cc[n+](C)cc2)c2ccccc21	-9.6	i	154.1*	-15.1	·	113.7*	RORg DNA counter=>40
CSc1nc(N)c(C#N)c(-c2ccc(Cl)cc2)c1C#N	1.7	i	60.2*	-18.5	2.3	44.7*	RORg DNA counter=>40
CN(C)c1ccc(P(=O)(Nc2cccc(C(F)(F)F)c2)N2CCOCC2)c(NC(=O)c2cccs2)c1 (stereo not given)	0.9	i	32.5*	2.5	3.6	2.5
O=S(Cc1cc(Sc2ccccc2)nc(-c2ccccc2)n1)c1ccccc1 (stereo not given)	-2.1	i	25.1*	-48.7	5.7	16.1
CC(=O)C1=C(C)N(Cc2ccc(F)cc2)C(=S)NC1c1cccc(Br)c1 (stereo not given)	-2.0	·	-1.1	·	·	·
Cc1cc(N2CCCC2)nc2ccc(NC(=S)NC(C)C)cc12	-2.1	·	-2.2	-21.2	2.9	·
CC(=O)N1CCN(CCN2C(C)=CC(=C(C#N)C#N)C=C2C)CC1	-0.7	i	5.1	18.4	2.9	·
Cc1cccc(N2CCN(C(=O)CCCn3c(=S)[nH]c4cc5c(cc4c3=O)OCO5)CC2)c1C	4.8	i	24.4*	3.1	-0.1	19.6*
COc1ccc(NC(=O)c2oc3ccccc3c2NC(=O)COc2ccccc2OC)c(OC)c1	-1.5	i	42.5*	-9.3	-0.4	30.7*
CSc1nc(C)c2c(n1)N(c1ccc(C(F)(F)F)cc1)CC2	-0.8	i	22.8*	-24.1	2.2	1.0

Source: PubChem BioAssay
